# Results from different studies.
# Each line is one published result; the experiments were not run side by side.
# Target: Rhodopsin kinase GRK7 (GRK7, Homo sapiens, UniProt Q8WTQ7)
# Sequence (Q8WTQ7 1-553, as in one of the studies): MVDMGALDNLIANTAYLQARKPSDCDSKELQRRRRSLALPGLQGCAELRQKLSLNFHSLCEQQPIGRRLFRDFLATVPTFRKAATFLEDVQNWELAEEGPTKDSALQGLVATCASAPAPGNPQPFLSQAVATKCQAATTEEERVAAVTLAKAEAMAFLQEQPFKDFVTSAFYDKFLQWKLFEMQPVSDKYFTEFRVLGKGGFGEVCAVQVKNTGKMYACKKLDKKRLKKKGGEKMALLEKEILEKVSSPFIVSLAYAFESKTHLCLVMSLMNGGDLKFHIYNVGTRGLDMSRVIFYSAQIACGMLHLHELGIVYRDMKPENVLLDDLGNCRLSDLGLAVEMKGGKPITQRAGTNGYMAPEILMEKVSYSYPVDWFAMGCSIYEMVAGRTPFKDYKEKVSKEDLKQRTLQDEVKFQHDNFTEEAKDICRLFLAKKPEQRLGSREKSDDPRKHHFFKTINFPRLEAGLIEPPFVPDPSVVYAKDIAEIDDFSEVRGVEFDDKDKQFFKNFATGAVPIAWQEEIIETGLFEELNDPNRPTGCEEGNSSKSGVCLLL
SMILES,read-out,action,technique,tested at,quantity,value
Cc1ccc(NC(=O)c2ccc(C)c(C(F)(F)F)c2)cc1C#Cc1nn(C2CCC(O)CC2)c2ncnc(N)c12 (centres unmarked),cell-free assay,,,10 µM,remaining signal,101%
CCCS(=O)(=O)Nc1ccc(F)c(C(=O)c2c[nH]c3ncc(-c4ccc(Cl)cc4)cc23)c1F,enzyme activity,inhibitor,,1 µM,inhibition,< 10%
COc1cc2c(N3CCN(C(=O)Nc4ccc(OC(C)C)cc4)CC3)ncnc2cc1OCCCN1CCCCC1,cell-free assay,,,0.5 µM,remaining signal,104%
CC1=C(C#N)C(c2ccc3c(c2)c(NC(=O)c2ccccc2C)nn3C)C(C#N)=C(C)N1,cell-free assay,,competition with immobilised ligand,1 µM,remaining binding,70%
C#Cc1cccc(Nc2ncnc3cc(OCCOC)c(OCCOC)cc23)c1,cell-free assay,,,0.5 µM,remaining signal,98.3%
CCC(=O)N[C@H]1CC[C@@H](C(=O)N(C)c2ccc(-c3nc4ccccc4o3)cc2)C1,cell-free assay,,competition with immobilised ligand,1 µM,remaining binding,82%
CN1CC(Oc2cnc(C#N)cc2-c2ccn3nc(NC(=O)C4CC4)cc3c2)C1,enzyme activity,inhibitor,,1 µM,inhibition,-8%
Cc1sc(C(=O)NC2COC2)cc1-n1cc(NC(=O)Nc2c(F)cccc2Cl)cn1,enzyme activity,inhibitor,,10 µM,remaining activity,99.9%
Cc1cc(NC(=O)c2cccc3cc(-c4cccc5[nH]nc(N)c45)ccc23)ccc1F,enzyme activity,inhibitor,,0.1 µM,activity vs control,114%
CS(=O)(=O)c1cc(C2(NC(=O)c3cncc4c3cnn4-c3ccc(F)cc3)CC2)ccn1,cell-free assay,,competition with immobilised ligand,1 µM,remaining binding,96%
Cc1cnc(NC2CCOCC2)nc1-n1cnc(C(=O)NC(CN)c2cc(F)cc(Cl)c2)c1 (centres unmarked),enzyme activity,inhibitor,radiometric,1 µM,remaining activity,85%
CCN(CC)c1ccc(C2=NNC(=O)CC2C)cc1[N+](=O)[O-] (centres unmarked),enzyme activity,inhibitor,,10 µM,remaining activity,100%
O=C(N1CCS(=O)(=O)CC1)N1C[C@H](c2ccc(OC(F)(F)F)cc2)C[C@H](c2nc(C3CC3)no2)C1,cell-free assay,,competition with immobilised ligand,1 µM,remaining binding,100%
COc1cc(Cl)c(C(=O)N[C@@H](CN[C@H]2CC[C@@H](N)CC2)Cc2ccc(C#N)cc2)cc1-c1ccc(CN[C@H](C)c2ccc(C)cc2)o1,enzyme activity,inhibitor,,1 µM,remaining activity,102%
CCCOc1ccc([C@H]2[C@H](C(=O)O)[C@@H](c3ccc4c(c3)OCO4)CN2CC(=O)Nc2c(CC)cccc2CC)cc1,cell-free assay,,competition with immobilised ligand,1 µM,remaining binding,100%
COc1cc2ncnc(Nc3ccc(Oc4ccccc4)cc3C)c2cc1OC,enzyme activity,inhibitor,,1 µM,inhibition,-3%
CC(C)(C)c1nc(-c2cccc(NS(=O)(=O)c3c(F)cccc3F)c2F)c(-c2ccnc(N)n2)s1,enzyme activity,inhibitor,radiometric,1 µM,remaining activity,76%
